Experimental data: ChEMBL document CHEMBL3286352, “Dimeric flavonoids from Arrabidaea brachypoda and assessment of their anti-Trypanosoma cruzi activity” (J Nat Prod, 2014)
Active and inactive are the calls of the source. No cut-off for these calls is given here.

What was measured:
[1] = biological target: Cruzipain (Trypanosoma cruzi) (UniProt P25779); experiment: Inhibition of recombinant Trypanosoma cruzi cruzain at 25 uM preincubated for 10 mins followed by substrate addition measured after 10 mins relative to control
Sequence of Cruzipain (Trypanosoma cruzi) (P25779 123-467 limits assumed): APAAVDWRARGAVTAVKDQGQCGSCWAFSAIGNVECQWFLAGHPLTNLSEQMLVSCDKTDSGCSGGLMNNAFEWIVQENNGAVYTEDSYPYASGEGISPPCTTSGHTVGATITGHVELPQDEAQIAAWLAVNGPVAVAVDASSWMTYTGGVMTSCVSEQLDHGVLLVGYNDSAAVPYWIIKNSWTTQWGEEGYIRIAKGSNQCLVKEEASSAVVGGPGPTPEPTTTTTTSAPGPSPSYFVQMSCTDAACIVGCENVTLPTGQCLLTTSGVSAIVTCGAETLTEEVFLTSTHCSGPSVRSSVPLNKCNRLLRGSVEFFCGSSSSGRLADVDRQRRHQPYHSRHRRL
Outline: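 Recombinant cruzain activated in 0.1 M acetate buffer pH 5.5 with 5.5 mM DTT, adjusted to 0.1 μM. Enzyme in phosphate buffer with 0.01% Triton. Preincubated with compound 10 min at 35 °C, then fluorogenic substrate added for 10 min. Inhibition % = 100 − (A1/A × 100) against cruzain plus substrate RFU. Triplicate; E-64c as standard.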

[2] = test system: Trypanosoma cruzi; experiment: Antitrypanosomal activity against amastigote stage of Trypanosoma cruzi Y in BALB/c mouse peritoneal macrophages assessed as reduction of number of intracellular parasites per 100 cells after 4 days by hematoxylin/eosin staining-based optical microscopic analysis; type: functional, organism-based; conditions: 96 h
Outline: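 Macrophages plated 2 × 10^5 per well on coverslips in RPMI + 10% FBS for 24 h, infected with trypomastigotes at 10 parasites per macrophage for 2 h, then washed. Compounds at five concentrations, 0.12–10 μM, in triplicate for 6 h. Medium replaced, 4 days further culture. Coverslips fixed in absolute alcohol. IC50 taken as concentration halving amastigotes per 100 macrophages; mean ± SD of three independent experiments.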

[3] = test system: Trypanosoma cruzi; experiment: Antitrypanosomal activity against trypomastigote stage of Trypanosoma cruzi Y infected in BALB/c mouse peritoneal macrophages assessed as inhibition of host cell invasion at 10 uM after 2 hrs by hematoxylin/eosin staining-based optical microscopic analysis; type: functional, organism-based
Outline: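 Macrophages at 1 × 10^5 per well on coverslips in RPMI + 10% FBS for 24 h. Infected with trypomastigotes at 100 per macrophage and treated at 10 μM, with amphotericin B 10 μM as reference. Incubated 2 h at 37 °C, washed, then 2 h more in medium. Fixed in absolute alcohol. Percentage of infected macrophages counted after H&E.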

[4] = test system: Trypanosoma cruzi; experiment: Antitrypanosomal activity against trypomastigote stage of Trypanosoma cruzi Y assessed as living parasites level after 24 hrs by Neubauer chamber analysis; type: functional, organism-based
Outline: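 Y trypomastigotes from LLC-MK2 culture supernatants, 4 × 10^5 per well. Five concentrations, 0.24–20 μM, from DMSO stocks diluted in medium. Incubated 24 h at 37 °C, 5% CO2. Live parasites counted and compared with untreated culture. Run in triplicate, at least three independent experiments. IC50 as mean ± SD.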

[5] = Cytotoxicity against BALB/c mouse peritoneal macrophages after 72 hrs by AlamarBlue assay; type: cell-based, Peritoneal macrophage cell; conditions: read-out: LC50
Outline: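 Peritoneal exudate macrophages from BALB/c mice, 1 × 10^5 cells/well in phenol-red-free RPMI-1640 with 10% FBS and 50 μg/mL gentamycin, pre-incubated 24 h at 37 °C, 5% CO2. Compounds from DMSO stocks diluted in medium, five concentrations 0.24–20 μM in triplicate, 72 h. AlamarBlue added over 10 h, read at 570/600 nm. LC50 from three independent experiments, mean ± SD.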

[6] = test system: Trypanosoma cruzi; experiment: Antitrypanosomal activity against blood stage trypomastigote form of Trypanosoma cruzi Y infected in BALB/c mouse assessed as reduction of mortality at 100 mg/kg, po qd administered for 5 days measured for 30 days; type: functional, organism-based; design: dose 100 mg/kg
Outline: (§1)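 Female BALB/c mice, 6–8 weeks, infected ip with 10^4 bloodstream Y trypomastigotes, six per group. From day 5, oral dosing once daily for five days, vehicle saline with 20% DMSO; untreated infected group got vehicle. Motile parasites counted in 5 μL tail-vein fresh blood. Survival checked daily to day 30. Means ± SEM.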

[7] = test system: Trypanosoma cruzi; experiment: Antitrypanosomal activity against blood stage trypomastigote form of Trypanosoma cruzi Y infected in BALB/c mouse assessed as reduction of blood parasitemia at 100 mg/kg, po qd administered for 5 days relative to control; type: functional; design: scale not given: the % may be the effect or the level left; outline: as §1
[8] = test system: Mus musculus; experiment: Toxicity in BALB/c mouse infected with blood stage trypomastigote form of Trypanosoma cruzi Y at 100 mg/kg, po qd administered for 5 days measured during compound treatment; type: organism-based; design: dose 100 mg/kg, route oral; conditions: in vivo, 120 h; outline: as §1

| Compound | inhibition [1] [%] | IC50 [2] [µM] | inhibition [3] | IC50 [4] [µM] | CC50 at 72 h [5] [µM] | Activity [6] | Activity [7] [%] | Activity [8] |
| --- | --- | --- | --- | --- | --- | --- | --- | --- |
| CC(C)CCNC(=O)[C@H](CC(C)C)NC(=O)[C@H]1O[C@@H]1C(=O)O | 100 | – | – | – | – | – | – | – |
| COc1cc(O)cc2c1[C@@H](/C=C/c1ccccc1)[C@@H]1[C@@H](c3ccccc3)Oc3cc(O)cc(OC)c3[C@@H]1O2 | 0 | 6.8 | Active | 6.6 | 17.3 | – | – | – |
| COc1cc(O)cc2c1[C@@H](/C=C/c1ccc(O)cc1)[C@@H]1[C@@H](c3ccccc3)Oc3cc(O)cc(OC)c3[C@@H]1O2 | 0 | > 20 | – | > 20 | > 20 | – | – | – |
| CN(C)c1ccc(C(=C2C=CC(=[N+](C)C)C=C2)c2ccc(N(C)C)cc2)cc1 [GENTIAN VIOLET] | – | – | – | – | 0.48 | – | – | – |
| COc1ccc(/C=C/[C@@H]2c3c(OC)cc(O)cc3O[C@H]3c4c(OC)cc(O)cc4O[C@H](c4ccccc4)[C@@H]23)cc1 | 0 | 6 | Active | 5.3 | 15.6 | Active | 92 | Non-toxic |
| O=C(Cn1ccnc1[N+](=O)[O-])NCc1ccccc1 [BENZNIDAZOLE] | – | – | Active | 11.3 | > 20 | – | 99 | – |
